Source: ChEMBL document CHEMBL3272249, “Esters of N-tert-butylarterenol. Long-acting new bronchodilators with reduced cardiac effects” (J Med Chem, 1976)

Key:
Canis familiaris [1] = experiment: Bronchodilator activity in dog assessed as degree of inhibition of carbachol or histamine-induced bronchoconstriction at 160 mg/kg, id relative to control; assay type: functional; conditions: Canis lupus familiaris, route intraduodenal
Outline: (§1)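 Anesthetized dogs, trachea cannulated with a nonbreathing valve. Bronchoconstriction induced by iv carbachol (2–4 μg/kg) or histamine diphosphate (20–50 μg/kg) in separate animals, and airway pressure recorded by transducer. Drug stocks were made fresh in distilled water, diluted in saline and kept on ice. Read-out was percent inhibition of control constriction, averaged over at least three dogs per dose at the higher dose. Carbachol and histamine data were combined.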

Canis familiaris [2] = experiment: Bronchodilator activity in dog assessed as time of inhibition of carbachol or histamine-induced bronchoconstriction at 20 to 40 mg/kg, iv relative to control; assay type: functional, Canis lupus familiaris; conditions: dose mg/kg 20-40
Outline: (§2)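 Dog airway model: anesthetized, cannulated via a nonbreathing valve, with airway pressure changes recorded after iv carbachol (2–4 μg/kg) or histamine diphosphate (20–50 μg/kg) challenge, each agonist in different animals. Compounds were given iv, intraduodenally or intratracheally from fresh aqueous stocks diluted in saline. Duration (h) of inhibition of induced bronchoconstriction was followed, and the two agonist datasets were pooled.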

Canis familiaris [3] = experiment: Cardiotoxicity in spontaneously respiring dog assessed as time of increase in heart rate at 20 to 40 mg/kg, iv relative to control; assay type: toxicity, organism-based, Canis lupus familiaris; design: dose 20-40 mg/kg, route intravenous; conditions: in vivo
Outline: (§3)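 Anesthetized, spontaneously respiring dogs. Heart rate was taken from a lead II EKG, and blood pressure from the right femoral artery by transducer. The increase in heart rate (beats/min) was scored on a graded scale with more than 4 dogs per dose, and its duration was recorded. Drugs were dissolved fresh in distilled water, diluted in physiological saline and kept on ice.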

Canis familiaris [4] = experiment: Bronchodilator activity in dog assessed as time of inhibition of carbachol or histamine-induced bronchoconstriction at 250 to 1000 mg/kg, it relative to control; assay type: functional, Canis lupus familiaris; conditions: dose mg/kg 250-1000; route endotracheal; outline: as §2
Canis familiaris [5] = experiment: Cardiotoxicity in spontaneously respiring dog assessed as degree of increase in heart rate at 160 mg/kg, id relative to control; assay type: toxicity, organism-based, Canis lupus familiaris; design: dose 160 mg/kg, route intraduodenal; conditions: in vivo, other; outline: as §3
Canis familiaris [6] = experiment: Cardiotoxicity in spontaneously respiring dog assessed as time of increase in heart rate at 250 to 1000 mg/kg, it relative to control; assay type: toxicity, organism-based, Canis lupus familiaris; design: dose 250-1000 mg/kg, route endotracheal; conditions: in vivo, inhaled_or_intranasal; outline: as §3
Canis familiaris [7] = experiment: Cardiotoxicity in spontaneously respiring dog assessed as degree of increase in heart rate at 250 to 1000 mg/kg, it relative to control; assay type: toxicity, organism-based, Canis lupus familiaris; design: dose 250-1000 mg/kg, route endotracheal; conditions: in vivo, inhaled_or_intranasal; outline: as §3
Canis familiaris [8] = experiment: Bronchodilator activity in dog assessed as time of inhibition of carbachol or histamine-induced bronchoconstriction at 160 mg/kg, id relative to control; assay type: functional, Canis lupus familiaris; conditions: route intraduodenal; outline: as §2
Canis familiaris [9] = experiment: Cardiotoxicity in spontaneously respiring dog assessed as degree of increase in heart rate at 20 to 40 mg/kg, iv relative to control; assay type: toxicity, organism-based, Canis lupus familiaris; design: dose 20-40 mg/kg, route intravenous; conditions: in vivo; outline: as §3
Canis familiaris [10] = experiment: Bronchodilator activity in dog assessed as degree of inhibition of carbachol or histamine-induced bronchoconstriction at 250 to 1000 mg/kg, it relative to control; assay type: functional, Canis lupus familiaris; conditions: dose mg/kg 250-1000; route endotracheal; outline: as §1
Canis familiaris [11] = experiment: Bronchodilator activity in dog assessed as degree of inhibition of carbachol or histamine-induced bronchoconstriction at 20 to 40 mg/kg, iv relative to control; assay type: functional, Canis lupus familiaris; conditions: dose mg/kg 20-40; outline: as §1
Canis familiaris [12] = experiment: Cardiotoxicity in spontaneously respiring dog assessed as time of increase in heart rate at 160 mg/kg, id relative to control; assay type: toxicity, organism-based, Canis lupus familiaris; design: dose 160 mg/kg, route intraduodenal; conditions: in vivo, other; outline: as §3
Canis familiaris [13] = experiment: Bronchodilator activity in dog assessed as time of inhibition of carbachol or histamine-induced bronchoconstriction at 150 to 300 mg/kg, it relative to control; assay type: functional, Canis lupus familiaris; conditions: dose mg/kg 150-300; route endotracheal
Outline: (§4)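 Dog with airway cannulated through a nonbreathing valve. Bronchoconstriction induced by iv carbachol (2–4 µg/kg) or histamine diphosphate (20–50 µg/kg); airway pressure recorded by pressure transducer. Each compound tested against both agonists in different animals, and results were combined and averaged. Bronchodilation = % inhibition of control constriction; degree scored as +, ++, +++ (20-45, 45-70, >70%) from higher dose, ≥3 dogs/dose; duration in h.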

Canis familiaris [14] = experiment: Cardiotoxicity in spontaneously respiring dog assessed as time of increase in heart rate at 150 to 300 mg/kg, it relative to control; assay type: toxicity, organism-based, Canis lupus familiaris; design: dose 150-300 mg/kg, route endotracheal; conditions: in vivo, inhaled_or_intranasal
Outline: (§5)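 Anesthetized, spontaneously respiring dogs. Heart rate monitored by lead II EKG; blood pressure from right femoral artery by pressure transducer. Rise in heart rate (beats/min) scored ±=5-15, +=20-40, ++=40-60, +++=>60, n>4/dose; duration of the rise in h. Drug stocks freshly made in distilled water, diluted in physiological saline, kept on ice.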

Canis familiaris [15] = experiment: Cardiotoxicity in spontaneously respiring dog assessed as time of increase in heart rate at 50 to 300 mg/kg, id relative to control; assay type: toxicity, organism-based, Canis lupus familiaris; design: dose 50-300 mg/kg, route intraduodenal; conditions: in vivo, other; outline: as §5
Canis familiaris [16] = experiment: Bronchodilator activity in dog assessed as time of inhibition of carbachol or histamine-induced bronchoconstriction at 50 to 300 mg/kg, id relative to control; assay type: functional, Canis lupus familiaris; conditions: dose mg/kg 50-300; route intraduodenal; outline: as §4
Canis familiaris [17] = experiment: Bronchodilator activity in dog assessed as degree of inhibition of carbachol or histamine-induced bronchoconstriction at 50 to 300 mg/kg, id relative to control; assay type: functional, Canis lupus familiaris; conditions: dose mg/kg 50-300; route intraduodenal; outline: as §4
Canis familiaris [18] = experiment: Bronchodilator activity in dog assessed as degree of inhibition of carbachol or histamine-induced bronchoconstriction at 0.35 to 2 mg/kg, iv relative to control; assay type: functional, Canis lupus familiaris; conditions: dose mg/kg 0.35-2; outline: as §4
Canis familiaris [19] = experiment: Cardiotoxicity in spontaneously respiring dog assessed as degree of increase in heart rate at 0.35 to 2 mg/kg, iv relative to control; assay type: toxicity, organism-based, Canis lupus familiaris; design: dose 0.35-2 mg/kg, route intravenous; conditions: in vivo; outline: as §5
Canis familiaris [20] = experiment: Cardiotoxicity in spontaneously respiring dog assessed as time of increase in heart rate at 0.35 to 2 mg/kg, iv relative to control; assay type: toxicity, organism-based, Canis lupus familiaris; design: dose 0.35-2 mg/kg, route intravenous; conditions: in vivo; outline: as §5
Canis familiaris [21] = experiment: Bronchodilator activity in dog assessed as time of inhibition of carbachol or histamine-induced bronchoconstriction at 0.35 to 2 mg/kg, iv relative to control; assay type: functional, Canis lupus familiaris; conditions: dose mg/kg 0.35-2; outline: as §4
Canis familiaris [22] = experiment: Cardiotoxicity in spontaneously respiring dog assessed as degree of increase in heart rate at 150 to 300 mg/kg, it relative to control; assay type: toxicity, organism-based, Canis lupus familiaris; design: dose 150-300 mg/kg, route endotracheal; conditions: in vivo, inhaled_or_intranasal; outline: as §5
Canis familiaris [23] = experiment: Cardiotoxicity in spontaneously respiring dog assessed as degree of increase in heart rate at 50 to 300 mg/kg, id relative to control; assay type: toxicity, organism-based, Canis lupus familiaris; design: dose 50-300 mg/kg, route intraduodenal; conditions: in vivo, other; outline: as §5
Canis familiaris [24] = experiment: Bronchodilator activity in dog assessed as degree of inhibition of carbachol or histamine-induced bronchoconstriction at 150 to 300 mg/kg, it relative to control; assay type: functional, Canis lupus familiaris; conditions: dose mg/kg 150-300; route endotracheal; outline: as §4
Canis familiaris [25] = experiment: Cardiotoxicity in spontaneously respiring dog assessed as time of increase in heart rate at 0.3 to 2 mg/kg, iv relative to control; assay type: toxicity, organism-based, Canis lupus familiaris; design: dose 0.3-2 mg/kg, route intravenous; conditions: in vivo; outline: as §3
Canis familiaris [26] = experiment: Cardiotoxicity in spontaneously respiring dog assessed as time of increase in heart rate at 50 to 240 mg/kg, id relative to control; assay type: toxicity, organism-based, Canis lupus familiaris; design: dose 50-240 mg/kg, route intraduodenal; conditions: in vivo, other
Outline: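 Anesthetized, spontaneously respiring dogs. Heart rate monitored by lead II EKG, with blood pressure taken from the right femoral artery by pressure transducer and recorded on a polygraph. Drug stocks made fresh in distilled water, diluted in physiological saline and kept on ice. Dosing was iv, id or it as listed. The duration of the heart-rate increase was recorded in h, with more than 4 dogs per dose.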

Canis familiaris [27] = experiment: Cardiotoxicity in spontaneously respiring dog assessed as degree of increase in heart rate at 125 to 150 mg/kg, it relative to control; assay type: toxicity, organism-based, Canis lupus familiaris; design: dose 125-150 mg/kg, route endotracheal; conditions: in vivo, inhaled_or_intranasal; outline: as §3
Canis familiaris [28] = experiment: Bronchodilator activity in dog assessed as time of inhibition of carbachol or histamine-induced bronchoconstriction at 50 to 240 mg/kg, id relative to control; assay type: functional, Canis lupus familiaris; conditions: dose mg/kg 50-240; route intraduodenal; outline: as §4
Canis familiaris [29] = experiment: Bronchodilator activity in dog assessed as degree of inhibition of carbachol or histamine-induced bronchoconstriction at 50 to 240 mg/kg, id relative to control; assay type: functional, Canis lupus familiaris; conditions: dose mg/kg 50-240; route intraduodenal; outline: as §4
Canis familiaris [30] = experiment: Bronchodilator activity in dog assessed as time of inhibition of carbachol or histamine-induced bronchoconstriction at 125 to 250 mg/kg, it relative to control; assay type: functional, Canis lupus familiaris; conditions: dose mg/kg 125-250; route endotracheal; outline: as §4
Canis familiaris [31] = experiment: Cardiotoxicity in spontaneously respiring dog assessed as time of increase in heart rate at 125 to 250 mg/kg, it relative to control; assay type: toxicity, organism-based, Canis lupus familiaris; design: dose 125-250 mg/kg, route endotracheal; conditions: in vivo, inhaled_or_intranasal; outline: as §3
Canis familiaris [32] = experiment: Cardiotoxicity in spontaneously respiring dog assessed as degree of increase in heart rate at 0.3 to 2 mg/kg, iv relative to control; assay type: toxicity, organism-based, Canis lupus familiaris; design: dose 0.3-2 mg/kg, route intravenous; conditions: in vivo; outline: as §3
Canis familiaris [33] = experiment: Bronchodilator activity in dog assessed as degree of inhibition of carbachol or histamine-induced bronchoconstriction at 0.3 to 2 mg/kg, iv relative to control; assay type: functional, Canis lupus familiaris; conditions: dose mg/kg 0.3-2; outline: as §4
Canis familiaris [34] = experiment: Bronchodilator activity in dog assessed as degree of inhibition of carbachol or histamine-induced bronchoconstriction at 125 to 250 mg/kg, it relative to control; assay type: functional, Canis lupus familiaris; conditions: dose mg/kg 125-250; route endotracheal; outline: as §4
Canis familiaris [35] = experiment: Cardiotoxicity in spontaneously respiring dog assessed as degree of increase in heart rate at 50 to 240 mg/kg, id relative to control; assay type: toxicity, organism-based, Canis lupus familiaris; design: dose 50-240 mg/kg, route intraduodenal; conditions: in vivo, other; outline: as §3
Canis familiaris [36] = experiment: Bronchodilator activity in dog assessed as time of inhibition of carbachol or histamine-induced bronchoconstriction at 0.3 to 2 mg/kg, iv relative to control; assay type: functional, Canis lupus familiaris; conditions: dose mg/kg 0.3-2; outline: as §4

COc1ccc(C(=O)Oc2ccc([C@@H](O)CNC(C)(C)C)cc2OC(C)=O)cc1.CS(=O)(=O)O
inhibition in vivo at 160 mg/kg (Canis familiaris [1]): > 70%
Time (Canis familiaris [2]): >4 h
Time (Canis familiaris [3]): 2 h
Time (Canis familiaris [4]): >6 h
Activity (Canis familiaris [5]): 20%
Time (Canis familiaris [6]): < 1 h
Activity (Canis familiaris [7]): 5%
Time (Canis familiaris [8]): >5 h
Activity (Canis familiaris [9]): 20%
inhibition (INH) (Canis familiaris [10]): >70%
inhibition (INH) (Canis familiaris [11]): >70%
Time (Canis familiaris [12]): < 3 h

CC(C)(C)NC[C@H](O)c1ccc(O)c(O)c1
Time (Canis familiaris [13]): <2 h
Time (Canis familiaris [14]): 1 h
Time (Canis familiaris [15]): 3 h
Time (Canis familiaris [16]): 3 h
inhibition (INH) (Canis familiaris [17]): 45%
inhibition (INH) (Canis familiaris [18]): >70%
Activity (Canis familiaris [19]): 40%
Time (Canis familiaris [20]): < 0.25 h
Time (Canis familiaris [21]): >1 h
Activity (Canis familiaris [22]): 20%
Activity (Canis familiaris [23]): 40%
inhibition (INH) (Canis familiaris [24]): >70%

CC(C)NCC(O)c1ccc(O)c(O)c1 (stereo unspecified) [ISOPROTERENOL]
Time (Canis familiaris [25]): < 0.25 h
Time (Canis familiaris [26]): 2 h
Activity (Canis familiaris [27]): 20%
Time (Canis familiaris [28]): <2 h
inhibition (INH) (Canis familiaris [29]): 20%
Time (Canis familiaris [30]): <1 h
Time (Canis familiaris [31]): 1 h
Activity (Canis familiaris [32]): > 60%
inhibition (INH) (Canis familiaris [33]): >70%
inhibition (INH) (Canis familiaris [34]): >70%
Activity (Canis familiaris [35]): 40%
Time (Canis familiaris [36]): <1 h
